How the values were obtained:
[1] = molecular target: T1, Discoidin domain-containing receptor 2 (Homo sapiens, UniProt Q16832); test: Inhibition of DDR2 (unknown origin) using poly (Glu, Tyr) 4:1 substrate after 60 mins by ELISA
T1 sequence (Q16832 whole entry): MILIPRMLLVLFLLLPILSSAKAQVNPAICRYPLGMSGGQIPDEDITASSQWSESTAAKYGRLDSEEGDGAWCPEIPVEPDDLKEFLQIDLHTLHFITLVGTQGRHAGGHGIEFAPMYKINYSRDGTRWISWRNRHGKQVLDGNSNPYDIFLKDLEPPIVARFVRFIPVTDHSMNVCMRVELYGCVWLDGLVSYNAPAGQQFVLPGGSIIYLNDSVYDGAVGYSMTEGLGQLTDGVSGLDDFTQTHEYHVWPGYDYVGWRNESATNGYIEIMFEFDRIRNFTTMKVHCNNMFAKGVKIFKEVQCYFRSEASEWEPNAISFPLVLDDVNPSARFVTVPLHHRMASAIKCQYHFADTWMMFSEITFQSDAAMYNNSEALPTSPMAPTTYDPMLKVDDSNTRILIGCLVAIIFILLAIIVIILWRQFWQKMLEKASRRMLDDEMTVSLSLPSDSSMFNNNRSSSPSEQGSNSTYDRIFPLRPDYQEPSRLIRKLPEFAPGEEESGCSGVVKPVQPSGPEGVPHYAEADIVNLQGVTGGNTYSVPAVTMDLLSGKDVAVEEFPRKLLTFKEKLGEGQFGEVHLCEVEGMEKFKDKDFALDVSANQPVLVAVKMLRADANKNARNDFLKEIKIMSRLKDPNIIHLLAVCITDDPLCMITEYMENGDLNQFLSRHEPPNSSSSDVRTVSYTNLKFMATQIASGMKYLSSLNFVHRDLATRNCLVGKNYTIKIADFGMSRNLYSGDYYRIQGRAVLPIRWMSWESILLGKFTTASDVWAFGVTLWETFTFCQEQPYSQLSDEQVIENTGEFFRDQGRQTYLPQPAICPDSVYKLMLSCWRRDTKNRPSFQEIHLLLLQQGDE

[2] = tested on: NCI-H2286; test: Antiproliferative activity against human NCI-H2286 cells at 100 nM after 72 hrs by CCK8 assay relative to control; format: functional
[3] = tested on: KG-1; test: Antiproliferative activity against human KG1 cells after 72 hrs by CCK8 assay; conditions: KG-1, 72 h
[4] = molecular target: T2, Discoidin domain-containing receptor 2 (Homo sapiens) (UniProt Q16832); test: Inhibition of DDR2 (unknown origin) at 100 nM using poly (Glu, Tyr) 4:1 substrate after 60 mins by ELISA relative to control
T2 sequence (whole entry): T1 sequence (Q16832 whole entry)
Outline: (§1)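 ELISA with purified recombinant DDR2 on poly(Glu,Tyr) 4:1 precoated at 20 µg/mL. 10 µM ATP in HEPES pH 7.4 buffer with MgCl2, MnCl2, Na3VO4 and DTT, 1% DMSO; 60 min at 37 °C. Phosphotyrosine detected by PY99 and HRP anti-mouse IgG with o-phenylenediamine at A490. Inhibition = 1−A490/A490control; two separate experiments.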

[5] = Half life in ICR(CD-1) mouse at 10 mg/kg, po administered via gavage by triple quadrupole mass spectrometric analysis; format: ADME, organism-based; conditions: in vivo
Outline: (§2)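 Oral gavage at 1 mg/mL in 1% Tween80/water to male ICR mice (18-22 g, n=3). Plasma sampled at 0.25, 0.5, 1, 2, 4, 8 and 24 h, protein precipitated with methanol:acetonitrile (1:1) containing internal standard, and quantified by UPLC-triple quadrupole MS. AUC and MRT were taken from per-animal time-concentration curves. Cmax is the maximum plasma level and Tmax the time to reach it.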

[6] = AUC (0 to t) in ICR(CD-1) mouse at 10 mg/kg, po administered via gavage by triple quadrupole mass spectrometric analysis; format: ADME, organism-based; conditions: in vivo; outline: as §2
[7] = tested on: NCI-H2286; test: Antiproliferative activity against human NCI-H2286 cells after 72 hrs by CCK8 assay; conditions: NCI-H2286, 72 h
[8] = MRT in ICR(CD-1) mouse at 10 mg/kg, po administered via gavage by triple quadrupole mass spectrometric analysis; format: ADME, organism-based; conditions: in vivo
Outline: (§3)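 Dosed by gavage at 1 mg/mL in 1% Tween80/water to male ICR mice, 18-22 g, n=3. Blood taken at 0.25, 0.5, 1, 2, 4, 8 and 24 h. Plasma precipitated with methanol:acetonitrile (1:1) containing internal standard, then UPLC-MS/MS on a C18 column with an ammonium acetate/formic acid–acetonitrile gradient. Tmax read directly from the data; MRT calculated per animal from concentration–time curves.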

[9] = Cmax in ICR(CD-1) mouse at 10 mg/kg, po administered via gavage by triple quadrupole mass spectrometric analysis; format: ADME, organism-based; parameters: dose 10 mg/kg, route oral; conditions: in vivo; outline: as §2
[10] = Tmax in ICR(CD-1) mouse at 10 mg/kg, po administered via gavage by triple quadrupole mass spectrometric analysis; format: ADME, organism-based; conditions: in vivo; outline: as §3
[11] = AUC (0 to infinity) in ICR(CD-1) mouse at 10 mg/kg, po administered via gavage by triple quadrupole mass spectrometric analysis; format: ADME, organism-based; parameters: dose 10 mg/kg, route oral, time infinity; conditions: in vivo; outline: as §2
[12] = molecular target: T2, Discoidin domain-containing receptor 2 (Homo sapiens); test: Inhibition of DDR2 (unknown origin) at 1000 nM using poly (Glu, Tyr) 4:1 substrate after 60 mins by ELISA relative to control; outline: as §1
[13] = molecular target: Fibroblast growth factor receptor 1 (Homo sapiens, UniProt P11362); test: Inhibition of FGFR1 (unknown origin) after 60 mins by ELISA
Chain of Fibroblast growth factor receptor 1 (P11362 whole entry): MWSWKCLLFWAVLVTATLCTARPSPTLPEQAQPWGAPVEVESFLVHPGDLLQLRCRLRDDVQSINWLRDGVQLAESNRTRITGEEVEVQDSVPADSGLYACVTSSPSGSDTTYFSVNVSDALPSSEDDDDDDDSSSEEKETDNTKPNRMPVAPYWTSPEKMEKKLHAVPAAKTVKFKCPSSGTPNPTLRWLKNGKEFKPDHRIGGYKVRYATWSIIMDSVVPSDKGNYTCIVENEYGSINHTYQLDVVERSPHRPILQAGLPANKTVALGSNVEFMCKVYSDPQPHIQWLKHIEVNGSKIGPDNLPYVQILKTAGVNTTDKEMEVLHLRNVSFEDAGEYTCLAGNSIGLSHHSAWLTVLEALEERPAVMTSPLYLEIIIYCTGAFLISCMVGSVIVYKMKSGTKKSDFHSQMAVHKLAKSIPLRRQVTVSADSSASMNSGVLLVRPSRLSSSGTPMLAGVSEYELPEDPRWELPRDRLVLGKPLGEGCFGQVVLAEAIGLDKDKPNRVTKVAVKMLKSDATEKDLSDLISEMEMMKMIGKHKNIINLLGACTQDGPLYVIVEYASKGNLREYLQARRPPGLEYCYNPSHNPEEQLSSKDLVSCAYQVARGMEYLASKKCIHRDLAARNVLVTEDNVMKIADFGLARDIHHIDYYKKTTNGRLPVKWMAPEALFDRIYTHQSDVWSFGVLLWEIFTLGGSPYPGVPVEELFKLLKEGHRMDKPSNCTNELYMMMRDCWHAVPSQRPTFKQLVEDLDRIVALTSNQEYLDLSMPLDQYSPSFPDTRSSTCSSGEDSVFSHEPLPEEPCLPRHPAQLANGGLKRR

## Cc1ccc(C(=O)Nc2ccc(CN3CCN(C)CC3)cc2)cc1-c1ccc2cn[nH]c2c1
[1]
  IC50: 6.7 nM

## Cc1ccc(C(=O)Nc2cccc(C(F)(F)F)c2)cc1-c1ccc2c(-c3cnn(C(C)C)c3)n[nH]c2c1
[2]
  Activity: 31%
[3]
  IC50: 452 nM
[1]
  IC50: 7.7 nM

## Cc1ccc(C(=O)Nc2ccc(N3CCN(C)CC3)cc2)cc1-c1ccc2cn[nH]c2c1
[4]
  inhibition: 25.8%

## Cc1ccc(-c2ccc3cn[nH]c3c2)cc1NC(=O)c1cccc(C(F)(F)F)c1
[4]
  inhibition: 37.3%

## Cc1ccc(C(=O)Nc2cccc(C(F)(F)F)c2)cc1-c1ccc2c(-c3cnn(C)c3)n[nH]c2c1
[5]
  half-life: 2.75 h
[6]
  AUC(0-t): 3480 ng·h/mL
[7]
  IC50: 24.3 nM
[3]
  IC50: 65.7 nM
[8]
  MRT: 3.26 h
[1]
  IC50: 4.4 nM
[9]
  Cmax: 890 ng/mL
[10]
  Tmax: 1.17 h
[11]
  AUC(0-inf): 3480 ng·h/mL

## Cc1c(NC(=O)c2cccc(C(F)(F)F)c2)cccc1-c1ccc2cn[nH]c2c1
[4]
  inhibition: 41.8%

## Cc1ccc(C(=O)Nc2cccc(C(F)(F)F)c2)cc1-c1ccc2c(-c3cnn(C4CCCCO4)c3)n[nH]c2c1 (stereo unspecified)
[2]
  Activity: 45%
[3]
  IC50: 121 nM
[1]
  IC50: 5.2 nM

## CCn1cc(-c2n[nH]c3cc(-c4cc(C(=O)Nc5cccc(C(F)(F)F)c5)ccc4C)ccc23)cn1
[7]
  IC50: 19.8 nM
[3]
  IC50: 257 nM
[1]
  IC50: 2.6 nM

## Cc1ccc(C(=O)NCc2cccc(C(F)(F)F)c2)cc1-c1ccc2cn[nH]c2c1
[1]
  IC50: 8 nM

## CCN1CCN(Cc2cc(NC(=O)c3ccc(C)c(-c4ccc5cn[nH]c5c4)c3)cc(C(F)(F)F)c2)CC1
[1]
  IC50: 3.9 nM

## Cn1ncc2ccc(-c3cccc(NC(=O)c4cccc(C(F)(F)F)c4)c3)cc21
[4]
  inhibition: 7.6%
[12]
  inhibition: 29.8%

## Cc1ccc(C(=O)Nc2cccc(C(F)(F)F)c2)cc1-c1ccc2c(-c3cnn(C4CCOC4)c3)n[nH]c2c1 (stereo unspecified)
[7]
  IC50: 69.7 nM
[3]
  IC50: 304 nM
[1]
  IC50: 6.2 nM

## Cc1ccc(C(=O)Nc2cccc(C(F)(F)F)c2)cc1-c1ccc2c(-c3cnn(CC(C)O)c3)n[nH]c2c1 (stereo unspecified)
[5]
  half-life: 0.75 h
[6]
  AUC(0-t): 324 ng·h/mL
[7]
  IC50: 196 nM
[3]
  IC50: 339 nM
[8]
  MRT: 1.37 h
[1]
  IC50: 3.7 nM
[9]
  Cmax: 202 ng/mL
[10]
  Tmax: 0.25 h
[11]
  AUC(0-inf): 334 ng·h/mL

## Cc1ccc(C(=O)Nc2cccc(C(F)(F)F)c2)cc1-c1ccc2c(-c3cnn(CC(=O)N(C)C)c3)n[nH]c2c1
[7]
  IC50: > 1000 nM
[3]
  IC50: 441 nM
[1]
  IC50: 2.7 nM

## Cc1ccc(C(=O)Nc2cccc(N3CCN(C)CC3)c2)cc1-c1ccc2cn[nH]c2c1
[4]
  inhibition: 37.3%

## Cc1ccc(C(=O)Nc2cccc(CN3CCN(C)CC3)c2)cc1-c1ccc2cn[nH]c2c1
[1]
  IC50: 75.9 nM

## Cc1ccc(C(=O)Nc2cccc(C(F)(F)F)c2)cc1-c1ccc2c(-c3ccc(N4CCOCC4)cc3)n[nH]c2c1
[7]
  IC50: 140 nM
[3]
  IC50: 561 nM
[1]
  IC50: 21.6 nM

## Cc1ccc(C(=O)Nc2cccc(C(F)(F)F)c2)cc1-c1ccc2c(-c3cnn(C4CCN(C)CC4)c3)n[nH]c2c1
[5]
  half-life: 2.75 h
[6]
  AUC(0-t): 552 ng·h/mL
[7]
  IC50: 56.5 nM
[3]
  IC50: 93.3 nM
[8]
  MRT: 3.96 h
[1]
  IC50: 3.8 nM
[9]
  Cmax: 170 ng/mL
[10]
  Tmax: 1.33 h
[11]
  AUC(0-inf): 563 ng·h/mL

## Cc1ccc(C(=O)Nc2cccc(C(F)(F)F)c2)cc1-c1ccc2c(-c3cn[nH]c3)n[nH]c2c1
[13]
  IC50: > 100 nM
[7]
  IC50: > 1000 nM
[3]
  IC50: > 1000 nM
[1]
  IC50: 55.6 nM

## COc1ccc(NC(=O)c2cccc(C(F)(F)F)c2)cc1-c1ccc2cn[nH]c2c1
[1]
  IC50: 67.9 nM

## Cc1ccc(C(=O)Nc2cc(CN3CCN(CCO)CC3)cc(C(F)(F)F)c2)cc1-c1ccc2cn[nH]c2c1
[1]
  IC50: 3.4 nM

## O=C(Nc1cccc(-c2ccc3cn[nH]c3c2)c1)Nc1cccc(C(F)(F)F)c1
[4]
  inhibition: 20.1%
[12]
  inhibition: 53.3%

## O=C(Nc1ccc(F)c(-c2ccc3cn[nH]c3c2)c1)c1cccc(C(F)(F)F)c1
[1]
  IC50: 64.3 nM

## Cc1ccc(C(=O)NCc2cccc(N3CCN(C)CC3)c2)cc1-c1ccc2cn[nH]c2c1
[4]
  inhibition: 23.2%

## Cc1ccc(C(=O)Nc2cccc(C(F)(F)F)c2)cc1-c1ccc2c(-c3ccc(C(=O)N4CCN(C)CC4)cc3)n[nH]c2c1
[2]
  Activity: 45%
[3]
  IC50: 300 nM
[1]
  IC50: 6.5 nM

## Cc1ccc(C(=O)Nc2cccc(C(F)(F)F)c2)cc1-c1ccc2c(-c3cnn(CCO)c3)n[nH]c2c1
[2]
  Activity: 35%
[3]
  IC50: 174 nM
[1]
  IC50: 2.9 nM

## Nc1n[nH]c2cc(-c3cccc(NC(=O)c4cccc(C(F)(F)F)c4)c3)ccc12
[4]
  inhibition: 22.8%
[12]
  inhibition: 24.8%

## O=C(Nc1ccc(Cl)c(-c2ccc3cn[nH]c3c2)c1)c1cccc(C(F)(F)F)c1
[1]
  IC50: 9.5 nM

## O=C(Nc1cccc(C(F)(F)F)c1)c1cccc(-c2ccc3cn[nH]c3c2)c1
[4]
  inhibition: 58.2%
[12]
  inhibition: 84.7%

## Cc1ccc(NC(=O)c2cccc(C(F)(F)F)c2)cc1-c1ccc2cn[nH]c2c1
[1]
  IC50: 5.5 nM

## Cc1ccc(C(=O)Nc2cccc(C(F)(F)F)c2)cc1-c1ccc2c(-c3cnn(CCN4CCOCC4)c3)n[nH]c2c1
[2]
  Activity: 49%
[3]
  IC50: 114 nM
[1]
  IC50: 2.6 nM

## Cc1ccc(C(=O)Nc2cccc(C(C)C)c2)cc1-c1ccc2cn[nH]c2c1
[1]
  IC50: 1.2 nM

## Cc1ccc(C(=O)Nc2cccc(C(F)(F)F)c2)cc1-c1ccc2c(-c3ccc(N4CCN(C)CC4)cc3)n[nH]c2c1
[6]
  AUC(0-t): 44 ng·h/mL
[7]
  IC50: 89.5 nM
[3]
  IC50: 136 nM
[1]
  IC50: 8.8 nM
[9]
  Cmax: 15.9 ng/mL
[10]
  Tmax: 1.33 h

## CCCn1cc(-c2n[nH]c3cc(-c4cc(C(=O)Nc5cccc(C(F)(F)F)c5)ccc4C)ccc23)cn1
[2]
  Activity: 41%
[3]
  IC50: 358 nM
[1]
  IC50: 3.2 nM

## Cc1ccc(C(=O)Nc2cccc(C(C)(C)C#N)c2)cc1-c1ccc2cn[nH]c2c1
[1]
  IC50: 2.7 nM

## Nc1n[nH]c2ccc(-c3cccc(NC(=O)c4cccc(C(F)(F)F)c4)c3)cc12
[4]
  inhibition: 13.1%
[12]
  inhibition: 35.9%

## Cc1ccc(C(=O)Nc2cc(CN3CCN(C)CC3)cc(C(F)(F)F)c2)cc1-c1ccc2cn[nH]c2c1
[1]
  IC50: 4.7 nM

## Cc1ccc(C(=O)Nc2cccc(C(F)(F)F)c2)cc1-c1ccc2c(-c3ccc(N4CCC(N5CCOCC5)CC4)cc3)n[nH]c2c1
[3]
  IC50: 177 nM
[1]
  IC50: 8.7 nM

## Cc1ccc(C(=O)Nc2cccc(C(F)(F)F)c2)cc1-c1ccc2c(-c3ccc(CN4CCN(C)CC4)cc3)n[nH]c2c1
[2]
  Activity: 13%
[3]
  IC50: 120 nM
[1]
  IC50: 6.2 nM

## Cc1ccc(C(=O)Nc2cc(CN3CCN(C4CCCC4)CC3)cc(C(F)(F)F)c2)cc1-c1ccc2cn[nH]c2c1
[1]
  IC50: 7 nM

## Cc1cc(NC(=O)c2cccc(C(F)(F)F)c2)cc(-c2ccc3cn[nH]c3c2)c1
[4]
  inhibition: 27.4%
